Data on two compounds can be found in ChEMBL document CHEMBL1914440, “Discovery of potent, selective, and orally bioavailable alkynylphenoxyacetic acid CRTH2 (DP2) receptor antagonists for the treatment of allergic inflammatory diseases” (J Med Chem, 2011).

Converted amounts (≈) assume the structure as drawn. The source made the active and inactive calls. No cut-off for these calls is given here.

The test system of data set [1] is Mus musculus. Put plainly: Antiinflammatory activity in BALB/c mouse model assessed as inhibition of ovalbumin-induced eosinophil accumulation in bronchoalveolar lavage fluid at 30 mg/kg, po administered 1 hr prior to and 7 hrs after ovalbumin challenge for 3 days measured 8 hrs after final dose by cell counting. Type of data set: functional. Particulars: Lung. The method, boiled down:
(§1)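 Compound given by oral gavage 1 h before and 7 h after each challenge. BAL taken 8 h after the last challenge. Total cells counted by hemocytometer; eosinophils counted on DiffQuik-stained cytospins. Reported as mean % inhibition ± SEM.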

Data set [2] is described as follows: Percentage unbound in rat plasma. Type of data set: ADME, cell-free.
Data set [3] has as its target Aldo-keto reductase family 1 member B1 (Homo sapiens, UniProt P15121). Put plainly: Antagonist activity at AR. The data set is classed as functional.
Data set [4] in a line: Half life in BALB/c mouse at 5 mg/kg, po by LC/MS/MS analysis. Details: dose 5 mg/kg, route oral. Particulars: in vivo. The data set is classed as ADME, organism-based.
Data set [5] has as its target Prostaglandin E2 receptor EP2 subtype (Homo sapiens) (UniProt P43116). Put plainly: Inhibition of EP2 receptor at 10 uM. The method, boiled down:
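Selectivity screen: panel of 50 receptor and ion-channel targets, tested at 10 μM; EP2 by binding assay; GABA-gated Cl− channel from rat. Result expressed as % inhibition.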

Data set [6] addresses T1, Prostaglandin D2 receptor (Homo sapiens, UniProt Q13258).
T1 sequence (Q13258 whole entry): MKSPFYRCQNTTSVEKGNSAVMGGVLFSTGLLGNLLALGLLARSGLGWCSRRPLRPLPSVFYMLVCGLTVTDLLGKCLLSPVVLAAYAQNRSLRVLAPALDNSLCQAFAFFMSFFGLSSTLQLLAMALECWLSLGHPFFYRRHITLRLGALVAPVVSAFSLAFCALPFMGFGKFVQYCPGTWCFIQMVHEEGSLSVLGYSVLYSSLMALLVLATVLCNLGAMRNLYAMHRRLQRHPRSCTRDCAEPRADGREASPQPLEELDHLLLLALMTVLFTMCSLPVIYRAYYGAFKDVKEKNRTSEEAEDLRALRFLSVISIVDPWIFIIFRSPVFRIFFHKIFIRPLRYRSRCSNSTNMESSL
Put plainly: Antagonist activity at DP1 by cAMP functional assay. The method, boiled down: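 DP1 functional antagonism measured in a cAMP assay.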

Data set [7] in a line: Percentage unbound in mouse plasma. Type of data set: ADME, cell-free.
The nature of data set [8]: Intrinsic clearance in human liver microsomes assessed per mg of protein at 1 uM by LC/MS/MS analysis. The data set is classed as ADME, Microsome. On the technique in general: Liver microsomes are vesicles of endoplasmic reticulum, rich in cytochrome P450 enzymes.
Data set [9] can be described thus: Intrinsic clearance in rat liver microsomes assessed per mg of protein at 1 uM by LC/MS/MS analysis. The data set is classed as ADME, Microsome.
Data set [10] has as its system Mus musculus. Put plainly: Antiinflammatory activity in BALB/c mouse contact hypersensitivity model assessed as inhibition of FITC-mediated ear swelling at 3 mg/kg, po administered 1 hr prior to and 7 hrs after the FITC-challenge measured 24 hrs after final dose. Type of data set: functional. The method, boiled down: (§2)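 Female 9-week-old BALB/c mice sensitized on days 0 and 1 with 0.5% FITC in acetone/dibutyl phthalate (sham group: vehicle only). Right ear challenged on day 6 with 0.5% FITC. Compound given by oral gavage 1 h before and 7 h after challenge. Ear thickness measured before and 24 h after challenge. Reported as mean % inhibition ± SEM.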

Data set [11] in a line: Percentage unbound in human plasma. Type of data set: ADME, cell-free.
Data set [12] deals with Mus musculus. Put plainly: Antiinflammatory activity in BALB/c mouse contact hypersensitivity model assessed as inhibition of FITC-mediated ear swelling at 30 mg/kg, po administered 1 hr prior to and 7 hrs after the FITC-challenge measured 24 hrs after final dose. Type of data set: functional. The method, boiled down: as §2
Data set [13] has as its system Mus musculus. Put plainly: Antiinflammatory activity in BALB/c mouse model assessed as inhibition of ovalbumin-induced eosinophil accumulation in bronchoalveolar lavage fluid at 3 mg/kg, po administered 1 hr prior to and 7 hrs after ovalbumin challenge for 3 days measured 8 hrs after final dose by cell counting. Conditions: Lung. Type of data set: functional. The method, boiled down: as §1

Data set [14] can be described thus: Solubility of the compound at pH 1.2. Type of data set: physicochemical. Conditions: buffer.
Data set [15] concerns the target T1, Prostaglandin D2 receptor. Put plainly: Binding affinity to DP1.
A short description of data set [16]: AUC in BALB/c mouse at 5 mg/kg, po by LC/MS/MS analysis. Particulars: plasma. Details: dose 5 mg/kg, route oral. Type of data set: ADME, organism-based.
Data set [17] has as its target T2, Prostaglandin D2 receptor 2 (Homo sapiens, UniProt Q9Y5Y4).
T2 sequence (Q9Y5Y4 whole entry): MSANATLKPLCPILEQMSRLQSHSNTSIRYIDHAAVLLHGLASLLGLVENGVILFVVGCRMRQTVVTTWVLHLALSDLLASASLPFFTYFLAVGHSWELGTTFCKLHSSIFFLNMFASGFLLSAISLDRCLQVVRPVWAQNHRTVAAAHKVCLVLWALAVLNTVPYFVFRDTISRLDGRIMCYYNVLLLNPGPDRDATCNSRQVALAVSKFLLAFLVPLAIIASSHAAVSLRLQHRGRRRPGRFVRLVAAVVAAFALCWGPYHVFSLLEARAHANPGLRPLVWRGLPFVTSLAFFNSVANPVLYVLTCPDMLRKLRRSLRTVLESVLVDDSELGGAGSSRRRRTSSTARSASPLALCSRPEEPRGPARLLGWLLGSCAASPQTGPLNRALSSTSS
Put plainly: Displacement of [3H]PGD2 from human CRTH2 expressed in chinese hamster CHO cells by liquid scintillation counting. The data set is classed as cell-based. The method, boiled down: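 Scintillation proximity competition assay: 2–5 μg human CRTH2 cell membranes, 1.5 nM [3H]PGD2, WGA-SPA beads, 10 mM HEPES/KOH pH 7.4, 10 mM MnCl2, protease inhibitors, 1% DMSO; 90 min, room temperature, shaking. Nonspecific binding defined with 1 μM PGD2. Ki by Cheng–Prusoff, mean of ≥3 independent dose–response experiments.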

Data set [18] is described as follows: Oral bioavailability in BALB/c mouse at 5 mg/kg by LC/MS/MS analysis. Type of data set: ADME, organism-based. Particulars: in vivo. The method, boiled down: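 Mouse PK after a 5 mg/kg oral dose.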
Data set [19] has as its system Mus musculus. Put plainly: Antiinflammatory activity in BALB/c mouse contact hypersensitivity model assessed as inhibition of FITC-mediated ear swelling at 10 mg/kg, po administered 1 hr prior to and 7 hrs after the FITC-challenge measured 24 hrs after final dose. Type of data set: functional. The method, boiled down:
as §2

Data set [20] is described as follows: Apparent permeability across human Caco2 cells at 1 uM after 2 hrs by LC/MS/MS analysis. Conditions: Caco-2. The data set is classed as ADME, cell-based. A general note: Passage across Caco-2 layers is used to estimate intestinal permeability.
Data set [21] has as its target T3, Prostaglandin D2 receptor 2 (Mus musculus, UniProt Q9Z2J6).
T3 sequence (Q9Z2J6 whole entry): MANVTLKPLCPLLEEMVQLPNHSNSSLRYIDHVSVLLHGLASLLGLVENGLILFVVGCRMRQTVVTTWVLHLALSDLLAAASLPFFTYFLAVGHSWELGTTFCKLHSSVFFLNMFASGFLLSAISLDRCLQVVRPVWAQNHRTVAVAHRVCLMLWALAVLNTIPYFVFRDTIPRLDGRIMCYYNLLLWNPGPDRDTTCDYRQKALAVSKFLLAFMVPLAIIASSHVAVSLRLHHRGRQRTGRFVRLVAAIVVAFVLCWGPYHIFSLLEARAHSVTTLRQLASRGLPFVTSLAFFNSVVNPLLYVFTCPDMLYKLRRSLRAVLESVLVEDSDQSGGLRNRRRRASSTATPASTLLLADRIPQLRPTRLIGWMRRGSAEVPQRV
Put plainly: Displacement of [3H]PGD2 from mouse CRTH2 expressed in human HEK cells by liquid scintillation counting. The data set is classed as cell-based, HEK293. The method, boiled down: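 Mouse CRTH2 cDNA stably expressed in HEK293(EBNA) cells (hygromycin-selected) and membranes made by nitrogen cavitation. SPA competition uses 2–5 μg membranes, 1.5 nM [3H]PGD2, HEPES/KOH pH 7.4 with 10 mM MnCl2, 1% DMSO, 90 min at room temperature. Nonspecific binding defined with 1 μM PGD2. Ki by Cheng–Prusoff, ≥3 independent experiments.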
Background: Displacement assays read how much labelled ligand stays bound in the presence of the test substance.

Data set [22] is described as follows: Clearance in BALB/c mouse at 5 mg/kg, po by LC/MS/MS analysis. Details: dose 5 mg/kg, route oral. Type of data set: ADME, organism-based. Conditions: in vivo.
Data set [23] has as its target T2, Prostaglandin D2 receptor 2. Put plainly: Antagonist activity human CRTH2 expressed in chinese hamster CHO cells assessed as inhibition of PGD2-induced [35S]GTPgamma binding by liquid scintillation counting. The data set is classed as functional, cell-based. The method, boiled down: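 10 μg human CRTH2 membranes in 20 mM HEPES/KOH pH 7.4, 10 mM MgCl2, 10 μg/mL saponin, 3 μM GDP, 150 mM NaCl, 2% DMSO, 30 °C. Preincubated 10 min, then 0.15 nM [35S]GTPγS for 30 min; stopped by centrifugation. Antagonism tested against 80 nM PGD2. Nonspecific binding with 10 μM GTPγS. Run without BSA.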

Data set [24] concerns Mus musculus. Put plainly: Antiinflammatory activity in BALB/c mouse model assessed as inhibition of ovalbumin-induced eosinophil accumulation in bronchoalveolar lavage fluid at 10 mg/kg, po administered 1 hr prior to and 7 hrs after ovalbumin challenge for 3 days measured 8 hrs after final dose by cell counting. Type of data set: functional. Conditions: Lung. The method, boiled down:
as §1

The nature of data set [25]: Solubility of the compound at pH 7.4. Conditions: buffer. The data set is classed as physicochemical.
Data set [26] is described as follows: Half life in BALB/c mouse at 1 mg/kg, iv by LC/MS/MS analysis. Type of data set: ADME, organism-based. Also noted: dose 1 mg/kg, route intravenous. Particulars: in vivo.
The subject of data set [27] is Mus musculus. Put plainly: Antiinflammatory activity in BALB/c mouse contact hypersensitivity model assessed as inhibition of FITC-mediated ear swelling at 5 mg/kg, ip administered 1 hr prior to and 7 hrs after the FITC-challenge measured 24 hrs after final dose.
In data set [28] the test system is Mus musculus. Put plainly: Antiinflammatory activity in BALB/c mouse model assessed as inhibition of ovalbumin-induced eosinophil accumulation in bronchoalveolar lavage fluid at 1 mg/kg, ip administered 1 hr prior to and 7 hrs after ovalbumin challenge for 3 days measured 8 hrs after final dose by cell counting. Conditions: Lung, route intraperitoneal. The data set is classed as functional. The method, boiled down:
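BALB/c mice were immunised with ovalbumin ip on days 0 and 7, then challenged with aerosolised ovalbumin for 30 min on days 15, 16 and 17. Bronchoalveolar lavage was done 8 h after the last challenge. Total cells were counted by haemocytometer, and eosinophils by differential count on DiffQuik-stained cytospins. Results are given as % inhibition, mean ± SEM.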

Chain of Prostaglandin E2 receptor EP2 subtype (Homo sapiens) (P43116 whole entry): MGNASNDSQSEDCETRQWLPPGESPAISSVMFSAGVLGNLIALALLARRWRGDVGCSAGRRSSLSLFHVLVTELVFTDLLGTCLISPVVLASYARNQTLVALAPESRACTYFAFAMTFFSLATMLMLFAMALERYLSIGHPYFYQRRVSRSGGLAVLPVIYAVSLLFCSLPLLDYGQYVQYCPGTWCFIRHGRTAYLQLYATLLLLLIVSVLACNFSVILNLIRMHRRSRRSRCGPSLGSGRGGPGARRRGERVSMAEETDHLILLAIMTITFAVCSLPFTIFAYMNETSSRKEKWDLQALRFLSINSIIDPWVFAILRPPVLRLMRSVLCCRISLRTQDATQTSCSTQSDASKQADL

Turning to `CCCS(=O)(=O)c1ccc(C)c(C#Cc2cc(Cl)ccc2OCC(=O)O)c1`, the inhibition in vivo – broadly, the percentage by which the read-out fell short of the control – at 30 mg/kg was determined as 81% with Mus musculus [1] and 52% in the data set with Mus musculus [12]. In addition, the fraction unbound (commonly free concentration divided by total concentration) was found to be 0.004 in [2], 0.008 in data set [7] and 0.004 in data set [11]. The half-inhibitory concentration (IC50) (commonly the concentration at which inhibition is half-maximal) in data set [3] came out at 172 nM; in data set [6], 10000 nM; in [23], 7 nM. Moreover, the figures for the half-life in [4] and in data set [26] were 3.9 h and 1.7 h, respectively. Moreover, in [5], the inhibition – broadly, the percentage by which the read-out fell short of the control – stood at 54%. The microsomal CLint at 1 µM in data set [8] and in data set [9] was below 10 µL/min/mg in each case. For the same compound, the results for the inhibition in vivo at 3 mg/kg with Mus musculus [10] and with Mus musculus [13] were 23% and 29%, respectively. Moreover, the results for the solubility in data set [14] and in data set [25] were below 2 µg/mL and 242 µg/mL (≈ 595 µM), respectively. Besides, the Ki (commonly a dissociation constant, usually derived from enzyme kinetics or from competition with a known ligand) is 1580 nM in data set [15], 2 nM in data set [17] and 2.4 nM in data set [21]. The area under the curve (AUC) (in general, concentration integrated over time) in data set [16] was 3730 ng·h/mL. In data set [18], the bioavailability (as a rule, dose-corrected exposure relative to a reference, in per cent) amounted to 80%. Moreover, the inhibition in vivo at 10 mg/kg with Mus musculus [19] came to 56%; in the data set on Mus musculus [24], 54%. The apparent permeability (Papp) (in general, the rate of passage across a membrane or cell layer, normalised by area and donor concentration) at 2 h, 1 µM in data set [20] worked out at 5.2 ×10⁻⁶ cm/s. Also, the apparent clearance CL/F – broadly, clearance divided by bioavailability, as obtained after extravascular dosing – in data set [22] was 16.7 mL/min/kg.

As to `C[C@@H]1C[C@H]2[C@@H]3CCC4=CC(=O)C=C[C@]4(C)[C@@]3(F)[C@@H](O)C[C@]2(C)[C@@]1(O)C(=O)CO` [DEXAMETHASONE], the inhibition entry in the data set on Mus musculus [27] was “Active”. Further, the inhibition in vivo at 1 mg/kg in the data set with Mus musculus [28] was 90%.
